Data from ChEMBL document CHEMBL4513216, “Probing the Open Global Health Chemical Diversity Library for Multistage-Active Starting Points for Next-Generation Antimalarials” (ACS Infect Dis, 2020).

Assay: Toxicity liver stage against HepG2, at 10uM
Format: cell-based
Design: test concentration 10 uM, cell line HepG2-A16-CD81EGFP
Details: human, HepG2-A16-CD81EGFP cells; read-out: INHIBITION
Summary of the method: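 Uninfected HepG2-A16-CD81EGFP cells, 3 × 10^3 per well, 1536-well, plated on prespotted compound at 10 μM final, parasite-free screening media added to match infected plates; puromycin 10 μM positive, DMSO 0.5% negative; run in parallel with 48 h PbLuc assay at 37 °C, 5% CO2; viability by CellTiter-Glo luminescence, normalized to controls.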

SMILES: CN(C)C(=O)N[C@H]1CN(Cc2ccc3c(c2)OCO3)[C@@H]2CCCO[C@H]12
- cytotoxicity at 10 µM: 4.32%

SMILES: Cc1ccc(N2C[C@H]3CCC[C@@H](CN4CCOCC4)[C@H]3C2)nn1
- cytotoxicity at 10 µM: 10.7%

SMILES: O=C(NC1CC1)N1CCOC2(CCCN(c3cccc(F)c3)C2)C1 (stereo unspecified)
- cytotoxicity at 10 µM: 4.23%

SMILES: Cc1cc2nccc(C3CCCN(C(=O)c4ccccc4F)C3)n2n1 (stereo unspecified)
- cytotoxicity at 10 µM: 13.6%

SMILES: Fc1cnc(N2CCCn3cnc(COc4cccnc4)c3C2)nc1
- cytotoxicity at 10 µM: 1.42%

SMILES: COc1cc(C(=O)N2CCCS2(=O)=O)cc(Cl)c1OC
- cytotoxicity at 10 µM: 2.31%

SMILES: COc1ccc(CNC(=O)c2nn(C)c3c2CS(=O)(=O)CC3)cc1OC
- cytotoxicity at 10 µM: 8.09%

SMILES: CCCS(=O)(=O)N1C[C@H]2OC(=O)N(CCc3cccc(Cl)c3)[C@H]2C1
- cytotoxicity at 10 µM: -2.12%

SMILES: CCc1noc(C(C)N(C)CC(=O)Nc2cccc(C)c2C)n1 (stereo unspecified)
- cytotoxicity at 10 µM: 6.35%

SMILES: O=C(CCc1ccco1)Nc1ccc(Br)cn1
- cytotoxicity at 10 µM: 81.2%

SMILES: Cc1nc2c(cc1C(=O)O)CCN(CC1CC1)CC2
- cytotoxicity at 10 µM: -154%

SMILES: O=C(CNC(=O)C1(c2ccc(F)cc2F)CCC1)Nc1ccccn1
- cytotoxicity at 10 µM: -16.5%

SMILES: CCC(O)CN1CCN(C(=O)Cc2c(C)nc(C)[nH]c2=O)CC1 (stereo unspecified)
- cytotoxicity at 10 µM: -19.3%

SMILES: CC(C)n1cnnc1CN1CCC2(CCCN(C3CCCCC3)C2=O)C1 (stereo unspecified)
- cytotoxicity at 10 µM: -123%

SMILES: Cc1ccc(N2CCN(C(=O)COc3ccccc3)CC2)nn1
- cytotoxicity at 10 µM: -14.6%

SMILES: COCc1cnc2n1CCN(Cc1cccnc1)C2C (stereo unspecified)
- cytotoxicity at 10 µM: -8.79%

SMILES: CC(C)C(C)(C#N)NC(=O)CN1CCC(c2ccnn2CCO)CC1 (stereo unspecified)
- cytotoxicity at 10 µM: -4.95%

SMILES: CC(C)c1nn(C)c(N(C)C)c1CNCc1ccc(CO)c(F)c1
- cytotoxicity at 10 µM: -5.4%

SMILES: CCSc1ccccc1C(=O)N1CCC(S(=O)(=O)c2nncn2C)CC1
- cytotoxicity at 10 µM: 0.595%

SMILES: CC(CNC(=O)N(C)Cc1ccco1)N1CCc2sccc2C1 (stereo unspecified)
- cytotoxicity at 10 µM: -13.7%

SMILES: Cc1c2ncn(CC(=O)N(C)C)c(=O)c2nn1C
- cytotoxicity at 10 µM: -2.56%

SMILES: CCNC(c1cccnc1)c1ccc(F)c(F)c1 (stereo unspecified)
- cytotoxicity at 10 µM: 1.03%

SMILES: COc1ccc2c(c1)CC(NCCCn1cc(C)cn1)CC2 (stereo unspecified)
- cytotoxicity at 10 µM: 18%

SMILES: COCCO[C@H]1CCN(c2cc(OC)ncn2)[C@H]1Cc1cccnc1
- cytotoxicity at 10 µM: -140%

SMILES: NC(=O)C1CCN(C(=O)CCCc2nnc(-c3ccccc3)o2)C1 (stereo unspecified)
- cytotoxicity at 10 µM: -19.8%

SMILES: Cc1nc(C(=O)N2CCN(c3ccc(Cl)c(Cl)c3)CC2)cs1
- cytotoxicity at 10 µM: 2.35%

SMILES: CCN1CCC(CC(=O)NCCc2nc(O)cc(O)n2)CC1
- cytotoxicity at 10 µM: -4.76%

SMILES: COc1ccnc(N2CCN(CC(=O)N3CCOC(C)C3)CC2)n1 (stereo unspecified)
- cytotoxicity at 10 µM: -5.4%

SMILES: Cc1cnn(C2CCCN(C(=O)CCCc3ccccn3)C2)c1 (stereo unspecified)
- cytotoxicity at 10 µM: -11.2%

SMILES: Cn1cc(CN2CC[C@H]3O[C@@H](C(=O)NC4CC4)CC[C@H]32)cn1
- cytotoxicity at 10 µM: -1.55%

SMILES: Cc1cccc(N2CCC(N3CCCC4(CNC(=O)O4)C3)CC2)c1C (stereo unspecified)
- cytotoxicity at 10 µM: -6.67%

SMILES: O=C(NC[C@H]1OC[C@@H]2CN(Cc3ccco3)CC[C@@H]21)c1cscn1
- cytotoxicity at 10 µM: -145%

SMILES: O=C(NCc1cccc(F)c1)NC1CCCN(c2ncccn2)C1 (stereo unspecified)
- cytotoxicity at 10 µM: -0.7%

SMILES: CN1CC[C@H]2[C@H](C[C@@H](Cn3cncn3)N2c2nccs2)C1
- cytotoxicity at 10 µM: -144%

SMILES: Cc1nnc(NC(=O)CN2CCc3c(nc(C4CC4)n3C)C2)s1
- cytotoxicity at 10 µM: -8.51%

SMILES: CN1CCC(n2nc(Cc3cccs3)nc2-c2ccncc2)CC1
- cytotoxicity at 10 µM: -7.76%

SMILES: CCc1cnc(N2Cc3cnc(C(C)(C)C)nc3C2)nc1
- cytotoxicity at 10 µM: 3.51%

SMILES: Cc1nc[nH]c1CN(Cc1ccc(F)cc1)C1CC(C)(C)NC(C)(C)C1
- cytotoxicity at 10 µM: 0.92%

SMILES: NC(=O)c1ccc(OCC(=O)N2CCCC2c2ccc[nH]2)cc1 (stereo unspecified)
- cytotoxicity at 10 µM: -5.82%

SMILES: O=C(c1ccsc1)N1CC(c2nc(-c3ccc[nH]c3=O)no2)C1
- cytotoxicity at 10 µM: -7.39%

SMILES: COc1cnc(CSc2nnc(C)s2)cc1OCC(=O)NC1CCCC1
- cytotoxicity at 10 µM: 3.43%

SMILES: O=C(c1cnccn1)N1CCCC2(CCN(Cc3ccsc3)C2)C1 (stereo unspecified)
- cytotoxicity at 10 µM: -2.27%

SMILES: COc1ccc(OC2CCN(c3ccncc3)CC2)cc1
- cytotoxicity at 10 µM: 2.1%

SMILES: CCOCC(=O)N1Cc2[nH]nc(COCC3CC3)c2C1
- cytotoxicity at 10 µM: 9.29%

SMILES: CCS(=O)(=O)N1CC[C@@H]2[C@H](CC1)N(CC(C)C)CCS2(=O)=O
- cytotoxicity at 10 µM: 8.4%

SMILES: Cc1nc(C)c(C(=O)NCCNc2ncccn2)s1
- cytotoxicity at 10 µM: -3.65%

SMILES: Cc1nc(C(C)(C)NCc2ncc(C(C)C)o2)sc1C
- cytotoxicity at 10 µM: 6.32%

SMILES: Nc1nccc(C2CN(Cc3ccc(-c4ccccc4C(=O)O)o3)C2)n1
- cytotoxicity at 10 µM: 5%

SMILES: Cc1cc(C)cc(N(C)S(=O)(=O)c2cc(C(=O)O)cs2)c1
- cytotoxicity at 10 µM: -10.4%

SMILES: CCn1cc(NC(=O)C2CCN(Cc3nc(C)c(C)s3)CC2)cn1
- cytotoxicity at 10 µM: 6.37%

SMILES: O=C(c1cncc(NCC2COc3ccccc3C2)n1)N1CCOCC1 (stereo unspecified)
- cytotoxicity at 10 µM: -3.37%

SMILES: CS(=O)(=O)Nc1ccn(Cc2ccc(Cl)cc2)n1
- cytotoxicity at 10 µM: 6.44%

SMILES: CNS(=O)(=O)c1ccc(CN2CCCN(Cc3ccncc3)CC2)cc1
- cytotoxicity at 10 µM: 7.06%

SMILES: COCCN1Cc2nccn2CC(COCc2csc(C)n2)C1 (stereo unspecified)
- cytotoxicity at 10 µM: 6.22%

SMILES: CN1CCN(c2ccc3ccc(C(=O)N4CCCO4)cn23)CC1
- cytotoxicity at 10 µM: 13.4%

SMILES: CC(CNS(C)(=O)=O)c1ccc(F)c(F)c1 (stereo unspecified)
- cytotoxicity at 10 µM: -4.71%
